DENV2 CPE rescue: inhibitors of DENV2 cytopathic effect | DENV2-infected cells, cytopathic effect rescue, plate reader | actives 1.7% (n = 350,000) | CPE inhibition, % at 9.99 µM; in the data active = CPE inhibition above about 20%, passing the limit was not always enough; inconclusive = no clear call, values can overlap the other calls; tested in BHK-21 cells;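 note: 0% = median of neutral control wells and 100% = median of positive control wells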
Cneo AK release: causes C. neoformans cell lysis; adenylate kinase release luminescence, 4 h; normalised: neutral wells 0, clomiphene wells 100; lysis activity, % at 15 µM; actives 0.2% (n = 360,000);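 active = mean lysis activity across replicates of at least 80%, whatever share of replicates individually reach that level; inactive = mean lysis activity below 80%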
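Material: C. neoformans cells; Schedule: 4 h static compound exposure, 37 °C, read 1 h post-reagent; Measured by: adenylate kinase release luminescence; Read-out: signal increase indicating cell lysis; Controls: Clomiphene as positive lysis control.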
Xi reactivation: activators of X-chromosome reactivation in mouse fibroblasts; AID 743238; XiGFP mouse fibroblasts, % GFP-positive cells imaging, 3 d; cells co-treated with 5-aza-dC sensitizer; scaled so ellipticine positive control = 100%; activation, % at 7.58 µM; actives 0.055% (n = 360,000);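 active = mean normalized replicate activation at least 10% and every replicate at or above 10%; inconclusive = only one of the two criteria met; inactive = mean below 10% and not all replicates reach 10%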;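 note: 0% = median of on-plate neutral control wells and 100% = ellipticine 6 µM median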
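System: SV40-immortalized XiGFP fibroblast cells, line 68-5-11 / Incubation: 3-day compound exposure, then 15 min fixation at room temperature / Compound: single concentration per compound, delivered by pin transfer / Buffer or medium: DMEM plus 5-aza-dC sensitizer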
PGC1a acetyl inh: modulators of PGC1a acetylation; AID 651687; U2OS PGC1a acetylation, AlphaScreen anti-acetyl-lysine; with virally co-expressed GCN5 acetyltransferase; actives 0.17% (n = 350,000); inhibition, % at 15.6 µM;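 active = every replicate shows inhibition of at least 40%; inconclusive = mean inhibition at least 40% but some replicate below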;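 note: 0% = neutral control wells and 100% = positive control wells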
FN deposition inh: fibronectin deposition inhibition. AH1F fibroblasts, Alexa488-fibronectin deposition fluorescence, overnight. inhibition, % at 12.6 µM. actives 0.086% (n = 350,000). AID 743247;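 active = mean inhibition across replicates of 30% or more, regardless of how many single replicates reach that level; inconclusive = mean under 30% yet at least half of replicates reach 30%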;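 note: positive control wells lacked labelled fibronectin entirely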
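material = AH1F fibroblast monolayer depositing Alexa488-labelled fibronectin into matrix | amount = 10000 AH1F cells/well | buffer or medium = DMEM plus 2% serum, read in PBS | incubation = 1 h cell adhesion before compound, then overnight fibronectin incubation | detection = fluorescence at 485 nm excitation, 525 nm emission | evaluation = percent inhibition as loss of matrix-bound fibronectin fluorescence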
F508del corr: correctors of CFTR F508del function in bronchial epithelial cells. actives 0.36% (n = 350,000). AID 720511. activity (quench increase), % at 7.58 µM. CFBE cells, YFP halide quenching; stimulated with forskolin plus potentiator P3; % fluorescence drop versus neutral controls;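 active = mean added fluorescence quench of at least 8% versus neutral control, with both replicates also reaching 8%; inconclusive = only one of the mean or replicate conditions met; inactive = mean below 8% and not both replicates reaching 8%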;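 note: cells transiently co-express mutant CFTR-F508del with the halide-sensitive YFP; corrector assay measuring rescue of mutant channel to the surface after 24 h compound exposure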
Active calls of the source: *; ? = inconclusive; . = no result shown; ! = repeats disagree. Only some compounds are listed: those with a hit (about 1.9% of all), similar ones and a draw of the others.

SMILES | DENV2 CPE rescue | Cneo AK release | Xi reactivation | PGC1a acetyl inh | FN deposition inh | F508del corr
O=C(C[C@@H]1CC[C@H]2[C@@H](COC[C@@H](O)CN2S(=O)(=O)c2ccc(Cl)cc2)O1)NCCN1CCCC1 | 23* | -4 | 0 | -5 | -5 | -2
CNC[C@H]1OCCCC[C@H](C)Oc2ccc(NS(=O)(=O)c3cn(C)cn3)cc2C(=O)N([C@H](C)CO)C[C@@H]1C | -9 | -17 | 0 | 18 | . | 1
C[C@@H]1CN([C@H](C)CO)C(=O)Cc2cc(NS(C)(=O)=O)ccc2O[C@H]1CN(C)Cc1ccc(-c2ccccc2)cc1 | 8 | -1 | 0 | 1 | . | 3
CCCCn1cnc2c(c(-c3ccccc3)c(-c3ccccc3)n2Cc2ccco2)c1=N | -16 | 4 | 0 | -24 | 39* | -4
Cn1cc([C@]2(O)C(=O)Nc3ccccc32)c2ccccc21 | 31* | . | 0 | . | -8 | 1
CC(C)=CCC/C(C)=C/CC/C(C)=N/O | . | 0 | . | -6 | 0 | .
O=C(C[C@@H]1C=C[C@@H](NC(=O)Cc2cccnc2)[C@H](CO)O1)Nc1ccccc1 | 4 | -6 | 0 | -4 | . | 0
N#C[C@H]1[C@@H](c2ccccc2C2=CCCC2)[C@@H](CO)N1C(=O)C1CCOCC1 | 36* | . | 0 | 2 | -8 | -1
CCCS(=O)(=O)NC(=O)C1(C)CCN(C(=O)c2cc(F)ccc2C)C1 (configuration not stated) | 1 | 0 | 0 | -5 | -3 | 3
C[C@H](CO)N1C[C@H](C)[C@H](CN(C)Cc2ccc(C(=O)Nc3ccccc3N)cc2)OCc2cnnn2CCCC1=O | 6 | -5 | 0 | 23 | -9 | -6
CCOC(=O)C1CCN(C(=O)c2cccc(NC3=NC4CS(=O)(=O)CC4S3)c2)CC1 (configuration not stated) | 8 | -1 | 0 | -2 | -2 | -3
COC(=O)C[C@@H]1CC[C@@H]2[C@H](COc3ccc(NC(=O)Nc4cccc(Cl)c4)cc3C(=O)N2C)O1 | -4 | -3 | 0 | 7 | 9 | 1
C[C@@H]1CN([C@@H](C)CO)C(=O)c2cc(NC(=O)c3ccncc3)ccc2O[C@@H](C)CCCCO[C@H]1CN(C)Cc1ccc2c(c1)OCO2 | 14 | 0 | 0 | 0 | -8 | 1
CCC(=O)N1CC2(C1)[C@@H](c1ccccc1)[C@@H](CO)N2C(=O)c1cccnc1 | 29* | . | 0 | -6 | . | -4
COc1ccc(/C=C\c2onc(C)c2S(=O)(=O)N2CCC(C(=O)NCc3ccco3)CC2)cc1 | -8 | . | 11* | -1 | -11 | 1
CCCC#Cc1cnc2c(c1)C(=O)N([C@@H](C)CO)C[C@H](C)[C@H](CN(C)C(=O)NC1CCCC1)O2 | 8 | -9 | -1 | -3 | -3 | .
Nc1[nH]c(C(=O)c2ccccc2)c(-c2ccccc2Br)c1C(=O)NCCc1c[nH]c2ccccc12 | 0 | . | 0 | . | 4 | -3
COc1ccc(NC(=O)C2CCCN2C(=O)Nc2cccc(F)c2)cc1 (configuration not stated) | 1 | 1 | . | 8 | 9 | 9.7*
CSCCC(NS(=O)(=O)c1cccs1)C(=O)NCc1ccccc1 (configuration not stated) | 36* | . | 0 | . | 1 | .
O=C(C[C@H]1C[C@@H]2c3cc(NC(=O)Nc4ccccc4F)ccc3O[C@@H]2[C@@H](CO)O1)NC1CCCC1 | 23* | 3 | 0 | -1 | -3 | -2
C[C@@H]1CN([C@@H](C)CO)C(=O)c2cc(NS(=O)(=O)c3ccccc3)ccc2O[C@@H]1CN(C)C(=O)Nc1ccc2c(c1)OCO2 | 49* | -1 | 0 | 4 | -4 | 2
Cc1noc(C)c1S(=O)(=O)Nc1ccc2c(c1)C(=O)N([C@H](C)CO)C[C@@H](C)[C@@H](CN(C)S(=O)(=O)c1ccccc1)O2 | 10 | 0 | 0 | -3 | 1 | 1
CCc1cccc(-n2c(C)cc(O)cc2=O)c1 | 61* | . | 0 | . | -1 | -2
C[C@@H]1CN([C@@H](C)CO)C(=O)c2cc(NC(=O)CCCN(C)C)ccc2O[C@@H]1CN(C)Cc1ccccc1 | 30* | -7 | 0 | -8 | . | -2
CN1C(=O)c2cc(NS(=O)(=O)c3ccc(F)cc3)ccc2OC[C@H]2O[C@@H](CC(=O)O)CC[C@@H]21 | 6 | -8 | 0 | -1 | -2 | 0
SMILES | DENV2 CPE rescue | Cneo AK release | Xi reactivation | PGC1a acetyl inh | FN deposition inh | F508del corr
C[C@H](CO)N1C[C@H](C)[C@@H](CN(C)S(=O)(=O)c2ccccc2)Oc2c(NC(=O)Nc3ccccc3)cccc2C1=O | -11 | 6 | 0 | -13 | 3 | 0
COc1ccc2c3c([nH]c2c1)[C@@H](CO)N(C(=O)C1CCCCC1)CC31CN(C(=O)c2ccncc2)C1 | . | . | 0 | . | . | .
COc1ccc(CCn2c(NN=C(C)C)nc3c2c(=O)[nH]c(=O)n3C)cc1 | -1 | -13 | 0 | -4 | 2 | 9.8*
CCOC(=O)CCc1c(C)nc2c(c(C)nn2-c2ccccc2)c1C | 0 | 1 | 0 | 0 | 3 | 0
CC(=O)c1ccc(N2CCN(C(=O)Cc3cccs3)CC2)cc1 | 9 | 153* | 0 | -18 | 4 | 0
Cc1ccc(S(=O)(=O)Nc2cccc3c2O[C@H](CN(C)C(=O)Nc2ccc(F)cc2)[C@@H](C)CN([C@@H](C)CO)C3=O)cc1 | 2 | -2 | 0 | -4 | 10 | -4
COCCNc1ncnc2c1ncn2[C@H]1CN(Cc2ccc(F)cc2)C[C@@H](CO)O1 | 40* | -1 | 0 | . | 4 | 1
COc1ccc(NC(=O)/C(Cl)=C(/Cl)S(=O)(=O)Cc2ccccc2)cn1 | . | -3 | . | 64* | . | .
O=C(NCC[C@H]1CC[C@H](NS(=O)(=O)c2ccc(Cl)cc2)[C@H](CO)O1)c1ccc2c(c1)OCO2 | 3 | 1 | 0 | 5 | . | 1
C[C@@H]1CN([C@@H](C)CO)C(=O)c2cccc(NC(=O)Nc3ccccc3)c2O[C@H]1CN(C)C(=O)Nc1ccc(C(F)(F)F)cc1 | -1 | -3 | -1 | 0 | . | -1
CCN(C[C@H]1N[C@@](CC)(C(=O)OC)[C@H]2C(=O)N(C)C(=O)[C@@H]12)S(=O)(=O)c1ccc(-c2ccccc2)cc1 | -5 | 3 | 0 | . | -3 | 3
CC(C)NC(=O)Nc1ccc2c(c1)C(=O)N([C@H](C)CO)C[C@H](C)[C@H](CN(C)CC1CC1)OCCCC[C@@H](C)O2 | 107* | -1 | 0 | -5 | . | -2
C[C@@H]1CN([C@H](C)CO)C(=O)c2cc(N(C)C)ccc2O[C@H]1CN(C)C(=O)Nc1ccc(F)cc1 | 12 | -4 | -1 | -1 | . | 1
CC(NC(=S)NC1CCC(C(C)(C)C)CC1)c1ccccc1 (configuration not stated) | 23* | 6 | 0 | -18 | 5 | -3
CC(=O)c1ccc(OC2(C)CCN(Cc3ccc4ccccc4c3)C2)cc1 (configuration not stated) | 117* | -2 | 0 | -8 | -5 | 6

Screens (PubChem)
